sdo1 growth – sdo1-depleted yeast growth rescue | S. cerevisiae sdo1-depleted JHY4D growth rescue, OD600 30 h; active compounds read high; pdr5 snq2 efflux-pump mutant strain | z-score at 10 µM | actives 0.21% (n = 140,000);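 active means z-score above 3 at both the 24 hr and the 30 hr optical density reads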
NCF1 inh – inhibitors of human p47phox binding. P14598. p47phox/p22phox peptide binding, fluorescence polarization, 2 h. inhibition, % at 24.7 µM. actives 0.53% (n = 220,000);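 active means inhibition above about 30%, limit read from the data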
Target sequence (P14598 whole entry, looked up): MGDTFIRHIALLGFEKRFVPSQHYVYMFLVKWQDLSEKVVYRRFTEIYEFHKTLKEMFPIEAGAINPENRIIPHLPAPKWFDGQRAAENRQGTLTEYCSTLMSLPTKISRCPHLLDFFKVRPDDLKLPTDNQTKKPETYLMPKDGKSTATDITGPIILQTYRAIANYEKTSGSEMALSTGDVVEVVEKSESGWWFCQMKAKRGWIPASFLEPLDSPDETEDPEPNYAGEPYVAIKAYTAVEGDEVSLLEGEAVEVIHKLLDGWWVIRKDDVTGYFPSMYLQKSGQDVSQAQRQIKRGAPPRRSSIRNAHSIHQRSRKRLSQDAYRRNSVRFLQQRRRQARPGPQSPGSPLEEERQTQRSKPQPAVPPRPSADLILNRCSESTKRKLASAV
RBBP9 inh – human RBBP9 hydrolase inhibition; actives 0.2% (n = 220,000); recombinant RBBP9, FP-Rh probe fluorescence polarization; inhibition, % at 7.94 µM;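 active means inhibition above the campaign mean of all tested compounds plus 3 SD, cut at about 14% in these data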
Target sequence (O75884 whole entry, looked up): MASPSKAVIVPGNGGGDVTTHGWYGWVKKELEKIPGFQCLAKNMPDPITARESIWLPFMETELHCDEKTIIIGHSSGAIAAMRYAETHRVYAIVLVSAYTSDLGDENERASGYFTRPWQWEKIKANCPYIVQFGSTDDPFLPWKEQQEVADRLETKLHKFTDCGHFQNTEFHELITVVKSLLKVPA
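system = RBBP9 protein | input = RBBP9 at 2.5 µM in dispensed solution, before mixing | measured by = fluorescence polarization (mP), excitation 525 nm, emission 598 nm | incubation = enzyme-compound preincubation 30 min, then probe labeling 45 min, 25 °C | buffer or medium = Tris-NaCl-Pluronic buffer, pH 8.0 | compound = single dose 7.94 µM | also added = FP-Rh probe, 375 nM dispensing solution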
TbHK1 inh – blocks Trypanosoma brucei hexokinase 1 activity; inhibition, % at 10 µM; actives 0.11% (n = 220,000); recombinant TbHK1, G6PDH-coupled NADH A340; AID 1430;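 active means inhibition of 50% or more in the single-dose primary screen; inactive means inhibition below 50%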
Yeast growth inh – reduces growth of yeast BB579 in restrictive medium. AID 804. actives 0.51% (n = 140,000). S. cerevisiae BB579 growth, OD615, 48 h. inhibition, % at 10 µM;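 active means inhibition above a set limit, 3 SD over the mean compound inhibition, cut at about 44% in these data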
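test system = yeast BB579 (DeaD) | buffer or medium = restrictive CSMM-D medium | doses = single compound dose of 10 µM, 0.25% DMSO final | times = 4 h preincubation and 48 h exposure at 30 °C | technique = culture absorbance at 615 nm | benchmarks = amphotericin B 10 µg/mL, positive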
Yeast life ext – extends the lifespan of yeast; S. cerevisiae growth with nicotinamide, OD615; deaD strain in restrictive glucose medium; inhibition of the nicotinamide effect, % at 10 µM; actives 0.68% (n = 130,000); AID 775;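 active means inhibition above a set limit, placed 3 SD over the median of all compounds, cut at about 26% in these data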
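assay system = DeaD-strain S. cerevisiae | measured by = absorbance at 615 nm | probe or stimulus = nicotinamide 1.5 mM | buffer or medium = CSMM-D glucose medium, restrictive | times = 48 h at 30 °C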
Each line names hits and unclear results; the compound was inactive in the other large screens. Sampled rows, rich in hits. Any-hit rate of the full collection: about 1.6%.

Cc1[nH]n(-c2ccccc2)c(=O)c1C(c1cccc([N+](=O)[O-])c1)c1c(C)[nH]n(-c2ccccc2)c1=O	Yeast life ext 30
Cc1cc(NC(=O)C2CC2)ncc1NC(=O)C12CC3CC(CC(C3)C1)C2	Yeast life ext 29
CCCCCCNC(=O)N[C@H](C(=O)NCCC[C@H]1CN2C(=NC[C@H]2C)N1CCC(c1ccccc1)c1ccccc1)C(C)O (stereo partly drawn)	NCF1 inh 87 (no result: sdo1 growth, RBBP9 inh, Yeast growth inh, Yeast life ext)
COc1ccc(C2/C=C\CN(C(=O)NC34CC5CC(CC(C5)C3)C4)CC(=O)N2Cc2ccc(F)cc2)cc1 (stereo not drawn)	none (no result: sdo1 growth, RBBP9 inh, Yeast growth inh, Yeast life ext)
OC(CN1CCN(c2ccccn2)CC1)Cn1c2ccc(Cl)cc2c2cc(Cl)ccc21 (stereo not drawn)	Yeast growth inh 99
CCOC(=O)Cn1c(C)[n+](CC(=O)c2ccccc2)c2ccccc21	none (no result: sdo1 growth, Yeast growth inh, Yeast life ext)
O=c1c2sc(-c3ccccc3)cc2nc2n1CCCCC2	none (no result: sdo1 growth, Yeast growth inh, Yeast life ext)
COc1ccc(O)c(N)c1	NCF1 inh 43 (no result: sdo1 growth, Yeast growth inh, Yeast life ext)
CC(=O)c1ccc(NC(=O)c2ccc(CNc3c(N4CCOCC4)c(=O)c3=O)cc2)cc1	none (no result: sdo1 growth, Yeast growth inh, Yeast life ext)
O=C(c1sccc1Cl)N1CCN(Cc2ccc3c(c2)OCO3)CC1	none (no result: sdo1 growth, Yeast growth inh, Yeast life ext)
CCCCC(=O)NC(=S)Nc1cccc(Cl)c1N1CCCCC1	Yeast life ext 29
Cc1ccc(N/C(C(Cl)=C(Cl)Cl)=C(/Cl)[N+](=O)[O-])c(C)c1	Yeast life ext 48
CCOc1ccc(-n2c(SCC(=O)Nc3ccc(Br)cc3)nc3n[nH]c(C)c3c2=N)cc1	NCF1 inh 41 (no result: sdo1 growth, Yeast growth inh, Yeast life ext)
CCS(=O)(=O)N1CCC(C(=O)NCCc2ccccc2)CC1	none
CCOc1ccc(OCC)c(NC(=O)C2CCCN2S(=O)(=O)c2cccc3cccnc23)c1 (stereo not drawn)	none
O=C(NCCc1ccccn1)C(F)(F)C(F)(F)C(F)(F)C(F)(F)C(F)(F)C(F)(F)C(F)(F)C(F)F	Yeast life ext 33
CCOC(=O)C1=C(O)c2ccccc2C(=O)/C1=C\c1ccc(CC)cc1	NCF1 inh 56
CCOC(=O)C1=C(Cc2ccc(OC)cc2)C(=O)c2ccccc2C1=O	NCF1 inh 93
C=CCC(CC(O)COCCC)C(=O)NNC(=S)Nc1ccccc1 (stereo not drawn)	none (no result: sdo1 growth, Yeast growth inh, Yeast life ext)
CCOc1ccc(-c2csc(NNC3=NCCCCC3)n2)cc1	none (no result: sdo1 growth, Yeast growth inh, Yeast life ext)
COc1cc(C(=O)NNC(=S)NC(=O)c2ccc(Cl)cc2)cc(OC)c1OC	none
Cc1ccc(C(=O)N2c3ccccc3CC2C)o1 (stereo not drawn)	NCF1 inh 41 (no result: sdo1 growth, Yeast growth inh, Yeast life ext)
O=c1cc(-c2ccccc2Cl)oc2ccc([N+](=O)[O-])c(O)c12	Yeast life ext 64
Cc1c(NC(=O)c2ccc(Br)s2)c(=O)n(-c2ccccc2)n1C	none (no result: sdo1 growth, Yeast growth inh, Yeast life ext)
CCOC(=O)c1c(/N=C/c2cc([N+](=O)[O-])ccc2O)sc(C)c1C	Yeast growth inh 61
S=C(Nc1ccccc1)N1CCN(C(=S)c2ccccc2)CC1	none (no result: sdo1 growth, Yeast growth inh, Yeast life ext)
O=C(O)CCC(=O)Nc1ccc(Br)cc1C(=O)c1ccc(Cl)cc1	none (no result: sdo1 growth, Yeast growth inh, Yeast life ext)
COc1ccc(CNC(=O)C2CCN(c3nc(OC)nc(OC)n3)CC2)cc1	Yeast life ext 90
Cc1cc(-c2n[nH]c(=S)n2/N=C/c2cc([N+](=O)[O-])ccc2Cl)n[nH]1	Yeast growth inh 96
O=C1c2ccccc2C(=O)C1c1ccc2ccccc2n1	Yeast growth inh 54
O=C(CC(Nc1ccccc1)C(=O)O)c1ccccc1 (stereo not drawn)	none (no result: RBBP9 inh, TbHK1 inh)
CCOC(=O)/C(C#N)=C\N(C)C	NCF1 inh 40
c1ccc(N2CCN(c3nnnn3-c3ccccc3)CC2)cc1	none
COc1ccc(N(CC(=O)O)S(=O)(=O)c2ccc(OC)c(OC)c2)cc1	Yeast life ext 29
O=C(Nc1ccc2c(c1)OCCO2)c1c(F)c(F)c(F)c(F)c1F	NCF1 inh 63
O=C(CCCOc1ccc(Cl)cc1Cl)N/N=C/c1ccccc1	NCF1 inh 51
Cc1cccc(C(=O)O/N=C2\CCSc3ccc(C)cc32)c1	NCF1 inh 94
CCCCC(c1nnnn1CC1CCCO1)N1CCN(c2nc3ccccc3s2)CC1 (stereo not drawn)	Yeast life ext 73
CC(C)(C)C(=O)Nc1cccc(-c2cc(-c3c(Cl)cccc3Cl)no2)c1	none (no result: sdo1 growth, Yeast growth inh, Yeast life ext)
CCCC(c1nnnn1CC1CCCO1)N1CCN(c2nc3ccccc3s2)CC1 (stereo not drawn)	none (no result: Yeast life ext)
C=C(C(=O)c1ccccc1)C(C)CC(=O)c1ccccc1 (stereo not drawn)	Yeast life ext 34
O=C(/C(=C/O)N=Nc1ccccc1)c1ccncc1	Yeast growth inh 88
CCOc1ccc(-c2cc(CCCC(=O)NCc3ccco3)no2)cc1	NCF1 inh 33
COCCN(CC(=O)NCc1ccc2c(c1)OCO2)C(=O)CCC(=O)Nc1nccs1	none (no result: Yeast life ext)
Cc1ccc(/C=N/NC(=O)CCCOc2ccc(Cl)cc2Cl)cc1	none
Cn1c(C(C#N)C2=C(Cl)C(=O)N(c3ccccc3)C2=O)nc2ccccc21 (stereo not drawn)	NCF1 inh 48
COc1cc(C(C[N+](=O)[O-])c2c(-c3ccccc3)cc3ccccn23)cc(OC)c1OC (stereo not drawn)	Yeast life ext 78
CCOC(=O)/C(=C\c1cn(C)c2ccccc12)[N+](=O)[O-]	Yeast life ext 44
CCOc1ccc(-c2cc(CCCC(=O)NCc3ccc(C)cc3)no2)cc1	none
CC1CC2(CC(C)(C(=O)CSc3n[nH]c(-c4ccccc4Cl)n3)OC2=O)C(=O)O1 (stereo not drawn)	none
Cc1ccc(-n2c(P(C)(=O)O)nc3ccccc32)cc1	none (no result: sdo1 growth, Yeast growth inh, Yeast life ext)
O=C(Cc1cccs1)NC1CCCC1	none (no result: sdo1 growth, Yeast growth inh, Yeast life ext)
CCOc1cccc2c1OC1(C)CC2NC(=O)N1Cc1ccccc1 (stereo not drawn)	NCF1 inh 60 (no result: sdo1 growth, Yeast growth inh, Yeast life ext)
CCOc1ccc(-n2c(SCC(=O)Nc3ccccc3CC)nc3n[nH]c(C)c3c2=N)cc1	none (no result: sdo1 growth, Yeast growth inh, Yeast life ext)
CC(Nc1nc(N2CCNCC2)nc2ccccc12)c1ccccc1 (stereo not drawn)	none (no result: sdo1 growth, Yeast growth inh, Yeast life ext)
CCCCCCCCCCCCCCCC[n+]1ccc(/C=N/O)cc1	NCF1 inh 97, RBBP9 inh 40, Yeast growth inh 100
CC(=O)c1c(C(C)=O)c(C)n(NC(=O)c2cccnc2)c1C	Yeast life ext 46
CS(=O)(=O)N(CC(=O)Nc1ccc(S(=O)(=O)N2CCCC2)cc1)c1cccc(F)c1	none (no result: sdo1 growth, Yeast growth inh, Yeast life ext)
O=C(NN1C(=O)C2CC=C(Cl)CC2C1=O)c1ccncc1 (stereo not drawn)	none (no result: sdo1 growth, Yeast growth inh, Yeast life ext)
O=C(Cc1ccccc1Cl)Nc1cccnc1	none (no result: sdo1 growth, Yeast growth inh, Yeast life ext)
CCn1nc(NC(=O)Cc2ccc(OC)cc2)c2cc3cccc(C)c3nc21	none (no result: sdo1 growth, Yeast growth inh, Yeast life ext)
COc1ccc(C(C[N+](=O)[O-])c2c(-c3ccccc3)cc3ccccn23)cc1OC (stereo not drawn)	none
CCOC(=O)/C(=N\Nc1ccccc1Cl)N1CCN(Cc2ccccc2)CC1	Yeast growth inh 59
